Here are results for 7 molecules from article PMC10245921 (bioRxiv, 2023).

B3: FITC-conjugated CD44 peptide (SRRRCGQKKKLVINSGNGAVEDYK-FITC) (peptide)
peptide: SRRRCGQKKKLVINSGNGAVEDYK(FITC)

Data set [1] concerns the target GST-tagged MSN and Flag-tagged CD44 (Homo sapiens, UniProt P26038). The experiment in a line: GST-pull down assay in cell lysates. The class given is binding. The conditions noted are these: full length proteins in cell lysates. In a few lines: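 HEK293 cells co-express full-length GST-MSN and Venus-Flag-CD44; Venus marks CD44 expression. Lysates are diluted in 10 mM HEPES pH 7.5, 150 mM NaCl, 0.25% Triton X-100 with protease and phosphatase inhibitors. They are dose-treated with test compound in DMSO, rotating 1 h at 4 °C, then captured on GST resin for 1.5 h at 4 °C and washed three times. SDS-PAGE and immunoblotting detect Flag (CD44) and GST (MSN). Two experiments.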

The next data set concerns the target MSN (Homo sapiens, UniProt P26038). The data set is described as follows: Thermal shift assay of MSN with compounds. The class given is binding. The conditions noted are these: two experiments. An outline of the steps: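 Precipitate is removed by centrifugation, then the mix is incubated 30 min at RT. Sypro Orange is added at 20x and the sample ramped 25→95 °C at 1 °C/min. Tm comes from a Boltzmann fit; ΔTm versus DMSO is averaged over two experiments.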

For another data set, the target named is MSN–CD44 interaction (Homo sapiens, UniProt P26038). The data set is described as follows: MSN–CD44 TR-FRET assay. The following applies: for IC50: IC50, confirmatory TR-FRET dose response, Fig. 4D, primary hits; for increase in potency relative to compound 2: MSN–CD44 TR-FRET. The class given is binding. (TR-FRET usually uses a lanthanide donor and a delayed reading to cut background.)
MSN–CD44 interaction, sequence (P26038 1-345): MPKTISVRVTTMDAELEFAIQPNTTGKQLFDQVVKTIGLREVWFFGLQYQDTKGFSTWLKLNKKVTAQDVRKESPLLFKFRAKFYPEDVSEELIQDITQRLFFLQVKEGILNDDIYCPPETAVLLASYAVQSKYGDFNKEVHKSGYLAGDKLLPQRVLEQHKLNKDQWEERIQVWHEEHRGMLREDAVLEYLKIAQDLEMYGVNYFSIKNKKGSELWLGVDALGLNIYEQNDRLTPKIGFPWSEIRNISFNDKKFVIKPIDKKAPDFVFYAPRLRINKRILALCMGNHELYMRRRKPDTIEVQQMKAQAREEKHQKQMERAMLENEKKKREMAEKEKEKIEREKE

The next data set has as its target MSN FERM domain (Homo sapiens, UniProt P26038). The experiment in a line: Surface plasmon resonance. It counts as binding. In a few lines: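 MSN FERM domain is amine-coupled to a CM5 chip in acetate pH 4, to 4000 RU. Multi-cycle kinetics use test compound at 0.5–8 μM. KD comes from a 1:1 binding model fit.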
Background: Surface plasmon resonance follows binding to a sensor surface in real time, without labels.

In data set [2] the target is LgBiT-MSN(T588D) and SmBit-CD44 (Homo sapiens, UniProt P26038, T558D). The experiment in a line: NanoBiT split luciferase assay in live cells. The class given is cell-based. In a few lines: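 HEK293T cells (DMEM, 10% FBS, penicillin/streptomycin, 37 °C, 5% CO2) are seeded at 6000 cells/well. Next day they are transfected with CD44-SmBiT (C-terminal) and LgBiT-MSN(T558D) (N-terminal) plasmids, 20 ng and 5 ng, using Fugene HD; LgBiT-MSN(T558A) is the negative control. After 18 h, 2-fold dilutions of test compound (6.25–0.098 μM, DMSO) are added for 3 h. Nano-Glo Live Cell Reagent is added for 20 min at 37 °C, then luminescence is read. Two independent experiments.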
LgBiT-MSN(T588D) and SmBit-CD44, sequence (P26038 whole entry T558D): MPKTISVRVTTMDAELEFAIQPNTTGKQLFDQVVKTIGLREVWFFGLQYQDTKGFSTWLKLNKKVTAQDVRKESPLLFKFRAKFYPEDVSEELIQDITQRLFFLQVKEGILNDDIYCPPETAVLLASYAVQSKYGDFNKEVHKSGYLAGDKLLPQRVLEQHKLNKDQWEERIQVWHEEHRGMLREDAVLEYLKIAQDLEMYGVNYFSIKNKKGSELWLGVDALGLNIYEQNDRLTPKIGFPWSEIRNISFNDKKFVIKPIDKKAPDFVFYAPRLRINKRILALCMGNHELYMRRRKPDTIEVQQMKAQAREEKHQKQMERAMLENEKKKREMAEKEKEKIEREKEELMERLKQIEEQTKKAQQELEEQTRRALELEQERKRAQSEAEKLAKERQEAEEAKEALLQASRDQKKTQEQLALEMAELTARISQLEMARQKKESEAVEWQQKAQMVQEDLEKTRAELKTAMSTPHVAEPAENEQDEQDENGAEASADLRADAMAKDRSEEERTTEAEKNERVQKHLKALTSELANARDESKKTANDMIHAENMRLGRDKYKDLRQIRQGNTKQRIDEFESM

Data set [3] in a line: Solubility by nephelometry. The class given is physicochemical.
The target in a further data set is SYK-FCER1G (Homo sapiens, UniProt P43405). The experiment in a line: SYK TR-FRET counter screen. The class given is binding.
The target of data set [4] is B3. The data set is described as follows: FRET or BRET. A general note: In BRET a luciferase serves as donor, and the signal depends on an acceptor being close.
For data set [5], the target named is 6His-tagged FERM domain of human MSN (residues 1–345), wild type (human, UniProt P26038 1-345). The experiment in a line: FRET or BRET.
Data set [6] has as its target FERM domain of human MSN (residues 1–345), wild type, 6His tag cleaved (human, UniProt P26038 1-345). The experiment in a line: FRET or BRET.
Setting [7] is: IC50, CD44–MSN interaction in live cells (approximate), NanoBiT, live cells.

Several values for one entry are separate records, joined by “and”; a condition that tells them apart may be missing. Equal entries are not always repeated. Where no end group is shown, it is not given here. The star is where a group is joined. FITC = O=C1OC2(c3ccc(O)cc3Oc3cc(O)ccc32)c2ccc(NC(=S)*)cc21

GST-tagged MSN and Flag-tagged CD44, sequence (P26038 whole entry): as the sequence (P26038 whole entry T558D) above, with D558T counted along it
MSN, sequence (P26038 1-345): as the sequence (P26038 1-345) above
MSN FERM domain, sequence (P26038 1-345): as above

As a reminder, the IC50 is the concentration at which inhibition is half-maximal. A low value points to inhibition by little substance. By Kd is commonly meant the constant that tells how readily two partners part at equilibrium. Turning to `Nc1ccc(C(=O)Nc2ccc(-c3nc4ccc(NC(=O)c5ccc(N)cc5)cc4s3)cc2)cc1.O=C(O)C(F)(F)F.O=C(O)C(F)(F)F` [Compound 1, 4-amino-N-(4-(6-(4-aminobenzamido)benzo[d]thiazol-2-yl)phenyl)benzamide bis(2,2,2-trifluoroacetate)], the “activity in GST-pulldown assay” value in [1] is “active”. For the same molecule, at MSN (at 20 μM), the “av. ΔTm of MSN compared to DMSO alone” value was 1–2 °C. In addition, the IC50 on MSN–CD44 interaction is 5000 to 20000 nM; in data set [2] (setting [7]) it was ~600 nM; in data set [2] (IC50, NanoBiT bioluminescence assay, HEK293 cells, 2 independent experiments), 570 nM and 690 nM. At MSN FERM domain, this molecule gave a Kd of 4200 nM.
As to `COc1ccccc1C(=O)Nc1ccc(-c2nc3ccccc3[nH]2)cc1` [Compound 2, N-(4-(1H-benzo[d]imidazol-2-yl)phenyl)-2-methoxybenzamide], the “activity in GST-pulldown assay” value in data set [1] is on record as “active”. In addition, the “av. ΔTm of MSN compared to DMSO alone” value at MSN (at 20 μM) is 1–2 °C. For the same molecule, the IC50 on MSN–CD44 interaction is 5000 to 20000 nM; in data set [2] (setting [7]), ~200 nM. For the same molecule, in [3], the “solubility in aqueous/PBS buffer” value is “low solubility”. For the same molecule, the Kd at MSN FERM domain is 700 nM.
In the case of `COc1ccc(C(=O)Nc2ccc(-c3nc4ccccc4[nH]3)cc2)c(OC)c1` [Compound 2a, N-(4-(1H-benzo[d]imidazol-2-yl)phenyl)-2,4-dimethoxybenzamide], on SYK-FCER1G, the “activity in the counter screen” value is recorded as “no activity”. Also, the “activity in GST-pulldown assay” value in data set [1] is reported as “able to inhibit”. Also, at MSN (at 50 μM), the “av. ΔTm of MSN compared to DMSO alone” value turned out to be 1.3 °C. The “increase in potency relative to compound 2” value on MSN–CD44 interaction is given as 8 fold. Moreover, in data set [3], the “solubility in aqueous/PBS buffer” value is reported as “improved solubility”.
For `O=C(Nc1ccc(-c2nc3ccccc3[nH]2)cc1)c1cccc(Cl)c1` [Compound 2b, N-(4-(1H-benzo[d]imidazol-2-yl)phenyl)-3-chlorobenzamide], the “activity in the counter screen” value at SYK-FCER1G was “no activity”. Moreover, the “activity in GST-pulldown assay” value in data set [1] is on record as “able to inhibit”. The “av. ΔTm of MSN compared to DMSO alone” value on MSN (at 50 μM) turned out to be 1.2 °C. Also, the “increase in potency relative to compound 2” value at MSN–CD44 interaction is given as 2 fold. The “solubility in aqueous/PBS buffer” value in data set [3] was “improved solubility”.

B1: FERM domain of human MSN (1–345) H288A, 6His tag cleaved (domain or fragment)
chain: MPKTISVRVTTMDAELEFAIQPNTTGKQLFDQVVKTIGLREVWFFGLQYQDTKGFSTWLKLNKKVTAQDVRKESPLLFKFRAKFYPEDVSEELIQDITQRLFFLQVKEGILNDDIYCPPETAVLLASYAVQSKYGDFNKEVHKSGYLAGDKLLPQRVLEQHKLNKDQWEERIQVWHEEHRGMLREDAVLEYLKIAQDLEMYGVNYFSIKNKKGSELWLGVDALGLNIYEQNDRLTPKIGFPWSEIRNISFNDKKFVIKPIDKKAPDFVFYAPRLRINKRILALCMGNAELYMRRRKPDTIEVQQMKAQAREEKHQKQMERAMLENEKKKREMAEKEKEKIEREKE
Take B1: in [4], the “fold higher concentration than wild type needed to inhibit” value was determined as 10 fold.

B2: FERM domain of human MSN (1–345) L281R, 6His tag cleaved (domain or fragment)
chain: MPKTISVRVTTMDAELEFAIQPNTTGKQLFDQVVKTIGLREVWFFGLQYQDTKGFSTWLKLNKKVTAQDVRKESPLLFKFRAKFYPEDVSEELIQDITQRLFFLQVKEGILNDDIYCPPETAVLLASYAVQSKYGDFNKEVHKSGYLAGDKLLPQRVLEQHKLNKDQWEERIQVWHEEHRGMLREDAVLEYLKIAQDLEMYGVNYFSIKNKKGSELWLGVDALGLNIYEQNDRLTPKIGFPWSEIRNISFNDKKFVIKPIDKKAPDFVFYAPRLRINKRIRALCMGNHELYMRRRKPDTIEVQQMKAQAREEKHQKQMERAMLENEKKKREMAEKEKEKIEREKE
Take B2: the “fold higher concentration than wild type needed to inhibit” value in data set [4] was found to be 10 fold.
For the molecule B3, the binding result in [5] and in data set [6] was “binds” in each case.
